In ChEMBL document CHEMBL4732181, “Pyrazolo[3,4-d]pyrimidine-based dual EGFR T790M/HER2 inhibitors: Design, synthesis, structure-activity relationship and biological activity as potential antitumor and anticonvulsant agents” (Eur J Med Chem, 2021):
The source made the active and inactive calls. The calls are words filed in the database; no cut-off is given here.

Tests used:
[1] = test system: MCF7; assay: Induction of apoptosis in human MCF7 cells assessed as decrease in Bcl-2 protein expression at IC50 concentration after 24 hrs by ELISA; format: functional
Summary of the method: (§1)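 Cells treated at IC50 for 24 h and lysed in cell extraction buffer. Lysate diluted in standard diluent buffer and human caspase-3, -7, -9, Bax and Bcl-2 quantified by immunoassay kit (pg/mL). Fold change calculated against untreated control cells.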

[2] = test system: MCF7; assay: Induction of cell cycle arrest in human MCF7 cells assessed as cell accumulation at G2/M phase at IC50 concentration after 24 hrs by propidium iodide staining based flow cytometric analysis (reference value: 3.89%); format: functional
[3] = test system: Mus musculus; assay: Anticonvulsant activity against mouse model of LiCa/pilocarpine-induced status epilepticus assessed as total power density at 20 mg/kg, po for 10 days by EEG method relative to control; format: functional; conditions: time 10 day
Summary of the method: (§2)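 Male mice (20-30 g), five per group, dosed orally once daily for 10 days. Status epilepticus was then induced with LiCa (3 mEq/kg i.p.), atropine sulfate (1 mg/kg i.p.) 30 min before pilocarpine, and pilocarpine HCl (300 mg/kg i.p.) 2 h after LiCa. Normal controls received oral distilled water. Comparators were untreated SE, phenytoin and lamotrigine. One-way ANOVA with Tukey post-hoc; mean ± SD.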

[4] = test system: MCF7; assay: Induction of apoptosis in human MCF7 cells assessed as increase in caspace-7 protein expression at IC50 concentration after 24 hrs by ELISA; format: functional; summary of the method: as §1
[5] = test system: Mus musculus; assay: Anticonvulsant activity against mouse model of LiCa/pilocarpine-induced status epilepticus assessed as amplitude at 20 mg/kg, po for 10 days by EEG method relative to control; format: functional; conditions: time 10 day; summary of the method: as §2
[6] = test system: Mus musculus; assay: Anticonvulsant activity against mouse model of LiCa/pilocarpine-induced status epilepticus assessed as delta at 20 mg/kg, po for 10 days by EEG method relative to control; format: functional; conditions: time 10 day; summary of the method: as §2
[7] = target: T1, Receptor tyrosine-protein kinase erbB-2 (Homo sapiens, UniProt P04626); assay: Inhibition of HER2 (unknown origin) at 10 uM relative to control
Summary of the method: (§3)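 Cell-free immunoassay kit measuring EGFR T790M/HER2 kinase inhibition. Percent inhibition screened at 10 µM. IC50 obtained from four concentrations (0.01-10 µM) by fitting E(%) = Emax/(1+[I]/ID50) to a dose-response curve. Mean of two independent replicates.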

[8] = test system: MCF7; assay: Induction of apoptosis in human MCF7 cells assessed as late apoptotic cells at IC50 concentration after 24 hrs by annexin-V-FITC/PI staining based flow cytometric analysis (reference value: 0.47%)
[9] = test system: Mus musculus; assay: Anticonvulsant activity against mouse model of LiCa/pilocarpine-induced status epilepticus assessed as Glutamate level in brain at 20 mg/kg, po for 10 days by ELISA relative to control; format: functional; conditions: time 10 day; summary of the method: as §2
[10] = test system: Mus musculus; assay: Anticonvulsant activity against mouse model of LiCa/pilocarpine-induced status epilepticus assessed as power pV2 at 20 mg/kg, po for 10 days by EEG method relative to control; format: functional; conditions: time 10 day; summary of the method: as §2
[11] = test system: MCF7; assay: Induction of cell cycle arrest in human MCF7 cells assessed as cell accumulation at pre-G1 phase at IC50 concentration after 24 hrs by propidium iodide staining based flow cytometric analysis (reference value: 1.49%); format: functional
[12] = test system: MCF7; assay: Induction of cell cycle arrest in human MCF7 cells assessed as cell increase in accumulation at G2/M phase at IC50 concentration after 24 hrs by propidium iodide staining based flow cytometric analysis; format: functional
[13] = test system: MCF7; assay: Induction of apoptosis in human MCF7 cells assessed as increase in late apoptotic cells at IC50 concentration after 24 hrs by annexin-V-FITC/PI staining based flow cytometric analysis; format: functional
[14] = test system: MCF7; assay: Induction of apoptosis in human MCF7 cells assessed as increase in Bax protein expression at IC50 concentration after 24 hrs by ELISA; format: functional; summary of the method: as §1
[15] = test system: Mus musculus; assay: Anticonvulsant activity against mouse model of LiCa/pilocarpine-induced status epilepticus assessed as alpha at 20 mg/kg, po for 10 days by EEG method relative to control; format: functional; conditions: time 10 day; summary of the method: as §2
[16] = target: T1, Receptor tyrosine-protein kinase erbB-2; assay: Inhibition of HER2 (unknown origin); summary of the method: as §3
[17] = test system: Mus musculus; assay: Anticonvulsant activity against mouse model of LiCa/pilocarpine-induced status epilepticus assessed as GSH level in brain at 20 mg/kg, po for 10 days by calorimetric method relative to control; format: functional; conditions: time 10 day; summary of the method: as §2
[18] = test system: MCF7; assay: Induction of apoptosis in human MCF7 cells assessed as increase in Bax/Bcl-2 ratio at IC50 concentration after 24 hrs by ELISA; format: functional, cell-based; summary of the method: as §1
[19] = test system: MCF7; assay: Induction of cell cycle arrest in human MCF7 cells assessed as cell accumulation at G1 phase at IC50 concentration after 24 hrs by propidium iodide staining based flow cytometric analysis (reference value: 53.77%); format: functional
[20] = test system: Mus musculus; assay: Anticonvulsant activity against mouse model of LiCa/pilocarpine-induced status epilepticus assessed as theta at 20 mg/kg, po for 10 days by EEG method relative to control; format: functional; conditions: time 10 day; summary of the method: as §2
[21] = test system: Mus musculus; assay: Anticonvulsant activity against mouse model of LiCa/pilocarpine-induced status epilepticus assessed as MDA level in brain at 20 mg/kg, po for 10 days by calorimetric method relative to control; format: functional; conditions: time 10 day; summary of the method: as §2
[22] = test system: Mus musculus; assay: Anticonvulsant activity against mouse model of LiCa/pilocarpine-induced status epilepticus assessed as spectral edge frequency at 20 mg/kg, po for 10 days by EEG method relative to control; format: functional; conditions: time 10 day; summary of the method: as §2
[23] = test system: MCF7; assay: Induction of apoptosis in human MCF7 cells assessed as increase in early apoptotic cells at IC50 concentration after 24 hrs by annexin-V-FITC/PI staining based flow cytometric analysis; format: functional
[24] = test system: MCF7; assay: Induction of apoptosis in human MCF7 cells assessed as increase in caspace-9 protein expression at IC50 concentration after 24 hrs by ELISA; format: functional; summary of the method: as §1
[25] = test system: MCF7; assay: Induction of apoptosis in human MCF7 cells assessed as increase in caspace-3 protein expression at IC50 concentration after 24 hrs by ELISA; format: functional; summary of the method: as §1
[26] = test system: MCF7; assay: Induction of apoptosis in human MCF7 cells assessed as early apoptotic cells at IC50 concentration after 24 hrs by annexin-V-FITC/PI staining based flow cytometric analysis (reference value: 0.84%)
[27] = test system: MCF7; assay: Induction of cell cycle arrest in human MCF7 cells assessed as cell accumulation at S phase at IC50 concentration after 24 hrs by propidium iodide staining based flow cytometric analysis (reference value: 42.34%); format: functional
[28] = test system: Mus musculus; assay: Anticonvulsant activity against mouse model of LiCa/pilocarpine-induced status epilepticus assessed as mean power frequency at 20 mg/kg, po for 10 days by EEG method relative to control; format: functional; conditions: time 10 day; summary of the method: as §2
[29] = test system: WI-38; assay: Cytotoxicity against human WI-38 cells assessed as reduction in cell viability after 48 hrs by MTT assay; format: cell-based; conditions: WI-38, 48 h
Summary of the method: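 Cells from ATCC grown in DMEM with 10% FBS, insulin and 1% penicillin-streptomycin. Plated at 1.2-1.8 × 10,000 cells/well for 24 h, then exposed to compounds in DMSO vehicle for 48 h. MTT 0.5 mg/ml added for 2 h; absorbance read at 570 nm. Experiments run in triplicate.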

[30] = test system: Mus musculus; assay: Anticonvulsant activity against mouse model of LiCa/pilocarpine-induced status epilepticus assessed as total power at 20 mg/kg, po for 10 days by EEG method relative to control; format: functional; conditions: time 10 day; summary of the method: as §2
[31] = test system: Mus musculus; assay: Anticonvulsant activity against mouse model of LiCa/pilocarpine-induced status epilepticus assessed as GABA level in brain at 20 mg/kg, po for 10 days by ELISA relative to control; format: functional; conditions: time 10 day; summary of the method: as §2
[32] = target: Epidermal growth factor receptor (Homo sapiens, UniProt P00533, T790M); assay: Inhibition of EGFR T790M mutant (unknown origin)
[33] = test system: Mus musculus; assay: Anticonvulsant activity against mouse model of LiCa/pilocarpine-induced status epilepticus assessed as amplitude density at 20 mg/kg, po for 10 days by EEG method relative to control; format: functional; conditions: time 10 day; summary of the method: as §2

T1 sequence (P04626 whole entry): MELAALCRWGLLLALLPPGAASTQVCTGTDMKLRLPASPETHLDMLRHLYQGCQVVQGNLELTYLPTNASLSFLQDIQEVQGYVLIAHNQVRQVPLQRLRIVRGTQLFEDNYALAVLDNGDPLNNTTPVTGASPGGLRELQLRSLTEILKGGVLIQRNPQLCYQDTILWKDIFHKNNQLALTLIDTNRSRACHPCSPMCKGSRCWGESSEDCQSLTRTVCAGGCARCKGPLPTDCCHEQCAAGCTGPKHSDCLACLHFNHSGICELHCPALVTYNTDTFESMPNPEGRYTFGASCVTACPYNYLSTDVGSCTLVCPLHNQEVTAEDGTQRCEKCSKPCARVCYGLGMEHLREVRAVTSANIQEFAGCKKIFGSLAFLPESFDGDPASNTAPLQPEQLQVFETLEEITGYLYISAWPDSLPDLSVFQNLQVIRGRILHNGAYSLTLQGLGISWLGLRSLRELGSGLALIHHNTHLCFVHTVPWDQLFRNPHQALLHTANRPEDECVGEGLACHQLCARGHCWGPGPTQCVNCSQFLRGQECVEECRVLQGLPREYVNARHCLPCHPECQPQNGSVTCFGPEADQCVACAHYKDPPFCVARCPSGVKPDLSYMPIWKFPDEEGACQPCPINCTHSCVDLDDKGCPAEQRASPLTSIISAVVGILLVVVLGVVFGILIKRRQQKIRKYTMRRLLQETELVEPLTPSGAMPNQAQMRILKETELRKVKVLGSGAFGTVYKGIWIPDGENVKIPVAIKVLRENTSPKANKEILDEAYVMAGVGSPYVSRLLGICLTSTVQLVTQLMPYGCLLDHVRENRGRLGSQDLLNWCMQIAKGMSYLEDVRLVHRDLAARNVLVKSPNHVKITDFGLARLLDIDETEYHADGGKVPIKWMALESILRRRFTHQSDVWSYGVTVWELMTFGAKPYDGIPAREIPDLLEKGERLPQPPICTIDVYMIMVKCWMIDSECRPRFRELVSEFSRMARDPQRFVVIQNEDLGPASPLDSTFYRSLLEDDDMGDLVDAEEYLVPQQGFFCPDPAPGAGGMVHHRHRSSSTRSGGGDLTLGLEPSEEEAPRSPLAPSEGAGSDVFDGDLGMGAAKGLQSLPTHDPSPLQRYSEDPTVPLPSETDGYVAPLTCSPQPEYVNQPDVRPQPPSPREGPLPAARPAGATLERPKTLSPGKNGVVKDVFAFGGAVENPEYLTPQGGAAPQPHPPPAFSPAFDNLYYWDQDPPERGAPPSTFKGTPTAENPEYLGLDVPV
Chain of Epidermal growth factor receptor (P00533 25-1210 T790M limits assumed): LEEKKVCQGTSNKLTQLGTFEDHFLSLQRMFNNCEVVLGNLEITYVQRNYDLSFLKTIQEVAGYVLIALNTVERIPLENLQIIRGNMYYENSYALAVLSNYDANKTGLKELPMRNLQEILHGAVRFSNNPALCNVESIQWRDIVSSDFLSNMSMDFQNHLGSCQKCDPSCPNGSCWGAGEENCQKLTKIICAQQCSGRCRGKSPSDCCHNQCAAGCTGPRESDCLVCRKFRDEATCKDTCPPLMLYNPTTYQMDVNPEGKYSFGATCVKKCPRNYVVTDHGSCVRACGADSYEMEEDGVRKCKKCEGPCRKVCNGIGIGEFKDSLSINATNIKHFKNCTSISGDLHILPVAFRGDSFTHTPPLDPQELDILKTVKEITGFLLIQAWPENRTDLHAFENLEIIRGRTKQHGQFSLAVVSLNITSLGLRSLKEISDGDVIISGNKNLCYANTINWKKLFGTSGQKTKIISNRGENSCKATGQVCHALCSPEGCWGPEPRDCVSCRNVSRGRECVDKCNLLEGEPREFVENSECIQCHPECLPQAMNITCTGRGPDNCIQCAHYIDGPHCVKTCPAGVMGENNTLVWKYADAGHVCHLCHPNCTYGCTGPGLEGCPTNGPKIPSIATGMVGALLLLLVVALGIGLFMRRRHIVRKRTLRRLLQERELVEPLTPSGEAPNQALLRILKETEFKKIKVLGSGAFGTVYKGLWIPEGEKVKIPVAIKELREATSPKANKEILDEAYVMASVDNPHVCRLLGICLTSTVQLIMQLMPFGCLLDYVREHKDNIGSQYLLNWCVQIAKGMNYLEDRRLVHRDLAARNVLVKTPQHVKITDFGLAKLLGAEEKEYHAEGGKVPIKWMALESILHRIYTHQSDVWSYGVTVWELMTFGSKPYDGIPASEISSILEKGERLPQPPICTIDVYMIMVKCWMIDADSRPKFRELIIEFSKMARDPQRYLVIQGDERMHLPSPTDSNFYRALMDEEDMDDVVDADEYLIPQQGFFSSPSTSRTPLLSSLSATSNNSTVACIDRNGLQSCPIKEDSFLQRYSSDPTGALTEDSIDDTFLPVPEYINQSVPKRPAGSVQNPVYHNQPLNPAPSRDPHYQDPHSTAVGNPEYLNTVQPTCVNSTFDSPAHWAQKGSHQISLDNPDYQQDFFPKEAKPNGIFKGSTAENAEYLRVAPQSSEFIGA

With `COc1ccc(/C=C2/N=C(c3ccc(Cl)cc3)N(C(=O)Cc3nc4c(c(C)nn4-c4ccccc4)c(=O)[nH]3)NC2=O)cc1` the “fold change (FC)” value [1] was 3.4, the Activity [2] was 46.57% and the Activity [3] was 174.78%. The “fold change (FC)” value [4] was 7.9, the Activity [5] was 47.56% and the Activity [6] was 258.15%. For the same compound, the inhibition [7] was 86.7%, the Activity [8] was 13.9% and the Activity [9] was -36.07%. For the same compound, the Activity [10] was 132.38%, the Activity [11] was 22.12% and the “fold change (FC)” value [12] was 11.97. For the same compound, the fold change (FC) [13] was 29.5, the “fold change (FC)” value [14] was 5.6 and the Activity [15] was 28.04%. For the same compound, the IC50 [16] was 866 nM, the Activity [17] was 179.51% and the Activity [18] was “Active”. It also gave an Activity [19] of 25.09%, an Activity [20] of 55.17% and an Activity [21] of -50%. For the same compound, the Activity [22] was -20.21%, the fold change (FC) [23] was 5.6 and the “fold change (FC)” value [24] was 22.9. For the same compound, the “fold change (FC)” value [25] was 12, the Activity [26] was 4.98% and the Activity [27] was 28.34%. The Activity [28] was -28.59%, the IC50 [29] was 54.9 nM and the Activity [30] was 13.12%. For the same compound, the Activity [31] was 71.54%, the IC50 [32] was 227 nM and the Activity [33] was 67.48%.
